# Shown are actives, neighbours in structure and some others; about 4.2% of the full set was active somewhere.
# ANO1 block = TMEM16A chloride channel inhibitors, primary screen, cell-based, HTS; Anoctamin-1 (Mus musculus), Q8BHY3; HEK293 TMEM16A/YFP iodide influx fluorescence, ionomycin; normalized B-score (activity score, 25-100; higher = stronger inhibition) at 10 µM; hit rate 1.2% among 310,000; AID 588511, 2011;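 active = ratio plate-corrected score three or more library SD toward inhibition, starting fluorescence score within five deviations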;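 also: score derived from kinetic fluorescence span divided by baseline fluorescence per well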
# Hep lipid drop = inhibitors of hepatocyte lipid droplet formation, primary screen, imaging, high-throughput imaging, BODIPY stain; hit rate 0.4% among 240,000; inhibition, % at 6.5 µM; AID 1656, 2009; AML12 mouse hepatocytes, oleate lipid droplets;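 active = lipid droplet intensity inhibited by at least 50%, with more than 500 cells counted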
#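 material = mouse AML12 hepatocyte cell line, fixed after treatment | also added = 100 µM oleic acid challenge | doses = compound at 6.5 µM only | schedule = overnight exposure | technique = Image-based BODIPY and DAPI two-channel analysis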
# CHOP inhibitor = inhibitors of CHOP promoter induction, primary screen, cell-based, unfolded protein response, luciferase reporter; CHO-K1 CHOP-promoter luciferase, tunicamycin-induced, 15-18 h; inhibition, % at 10 µM; hit rate 3.8% among 220,000;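 active = compounds that reduced the stress-induced luciferase reporter signal by more than about 70% of percent inhibition, limit read from the data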;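 also: 0% = tunicamycin plus vehicle and 100% = wells without tunicamycin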
# UPR XBP1 act = activators of adaptive XBP1 UPR arm, primary screen, cell-based, CHO-XBP1 luciferase reporter, luminescence, uHTS | IRE1-XBP1 UPR activation; percent of tunicamycin response, DMSO as zero | activation, % at 20 µM | hit rate 0.33% among 330,000;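 active = versus positive control, 20 µM dose yields 30% or more activation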;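 also: 100% = tunicamycin at 10 µg/mL and 0% = DMSO only wells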
#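 Assay system: IRE1-XBP1 luciferase reporter CHO line. Input: 1000 cells/well. Buffer or medium: F12 with 10% serum. Doses: 20 µM, 1% DMSO. Times: overnight seeding at 37 °C, 6 h compound treatment at 37 °C. Technique: Steady-Glo luciferase glow luminescence, 10 min after reagent addition.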
# CHOP UPR activ = activators of apoptotic CHOP UPR arm, primary screen, cell-based, CHO-CHOP luciferase reporter, luminescence, uHTS; UPR activation; percent of tunicamycin response over DMSO baseline; AID 449763, 2010; activation, % at 10 µM; hit rate 0.34% among 330,000;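 active = at 10 µM dose, activation of 40% or more, normalized to positive control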;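 also: 100% = tunicamycin at 10 µg/mL and 0% = DMSO alone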
#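 Evaluation: % reporter activation, DMSO baseline versus tunicamycin full activation; System: CHO-CHOP luciferase reporter cell line; Input: 500 cells/well; Incubation: 6 h compound treatment, 37 °C; Measured by: Steady-Glo luciferase luminescence; Dosing: one dose, 10 µM in 0.5% DMSO; Buffer or medium: F12 medium, 10% FBS; Benchmarks: positive tunicamycin 10 µg/mL, negative DMSO alone.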
# ANO1 activ = TMEM16A chloride channel activators or potentiators, primary screen, cell-based, HTS; HEK293 TMEM16A/YFP-H148Q/I152L, iodide quench fluorescence; stronger effect = lower value; hit rate 0.3% among 340,000; Anoctamin-1 (Mus musculus), Q8BHY3; B-score at 10 µM;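 active = fluorescence-ratio B-score plate-corrected deviation score at least 3 library SD below zero, with starting fluorescence score within 5 deviations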;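 also: channel opened by trigger with iodide after compound preincubation; score built on the fluorescence ratio of max minus min over baseline; more negative score means more quench and so TMEM16A activation or potentiation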
# TMEM16A reconf = TMEM16A chloride channel inhibitors, confirmation, cell-based, re-confirmation; hit rate 39% among 2,300; HEK293 TMEM16A/YFP-H148Q, iodide quench fluorescence; ionomycin added to raise cell calcium; inhibition, % at 10 µM; AID 652189, 2013; shares compounds with ANO1 block;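 active = mean duplicate percent inhibition, scaled so buffer wells are 0 and the reference blocker 100, over three buffer SD above buffer mean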
# HEK293 Ca mobil = calcium mobilization in TMEM16A/YFP HEK293 cells, confirmation, counter-screen for TMEM16A inhibitor project | calcium response (% of ionomycin), % at 10 µM | hit rate 2% among 2,300 | shares compounds with ANO1 block | Fluo4 calcium mobilization | AID 652231, 2013;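 active = duplicate-averaged calcium signal over 20% of the ionomycin maximum, relative to buffer baseline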;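 also: each well's signal is peak minus trough fluorescence divided by its pre-addition baseline; 0% = buffer wells and 100% = ionomycin wells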
# Parental YFP cnt = iodide YFP quench changes in parental YFP-HEK293, counter-screen for TMEM16A inhibitor project, cell-based. ionomycin. shares compounds with ANO1 block. 2,300 tested, under 10 active. YFP ratio F(max-min)/F0 at 10 µM;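 active = yellow fluorescent protein signal ratio exceeding the buffer control mean by over 5 SD of those controls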;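 also: ratio is mean of duplicate wells from kinetic YFP trace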
# ClC-1 inh = ClC-1 chloride channel inhibition, selectivity assay for TMEM16A inhibitor project, cell-based, voltage-dependent ClC-1; shares compounds with ANO1 block; CHO ClC-1-YFP, iodide influx fluorescence quench; iodide control reads 0, buffer control 100; ratio percent, % at 10 µM; 2,300 tested, under 10 active; AID 652236, 2013;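 active = duplicate-mean ratio percent above the mean of iodide-only control wells, which defines zero, plus 5 of their SD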;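 also: higher percent means stronger block of ClC-1 iodide influx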
# Target sequence (P35524 whole entry, looked up): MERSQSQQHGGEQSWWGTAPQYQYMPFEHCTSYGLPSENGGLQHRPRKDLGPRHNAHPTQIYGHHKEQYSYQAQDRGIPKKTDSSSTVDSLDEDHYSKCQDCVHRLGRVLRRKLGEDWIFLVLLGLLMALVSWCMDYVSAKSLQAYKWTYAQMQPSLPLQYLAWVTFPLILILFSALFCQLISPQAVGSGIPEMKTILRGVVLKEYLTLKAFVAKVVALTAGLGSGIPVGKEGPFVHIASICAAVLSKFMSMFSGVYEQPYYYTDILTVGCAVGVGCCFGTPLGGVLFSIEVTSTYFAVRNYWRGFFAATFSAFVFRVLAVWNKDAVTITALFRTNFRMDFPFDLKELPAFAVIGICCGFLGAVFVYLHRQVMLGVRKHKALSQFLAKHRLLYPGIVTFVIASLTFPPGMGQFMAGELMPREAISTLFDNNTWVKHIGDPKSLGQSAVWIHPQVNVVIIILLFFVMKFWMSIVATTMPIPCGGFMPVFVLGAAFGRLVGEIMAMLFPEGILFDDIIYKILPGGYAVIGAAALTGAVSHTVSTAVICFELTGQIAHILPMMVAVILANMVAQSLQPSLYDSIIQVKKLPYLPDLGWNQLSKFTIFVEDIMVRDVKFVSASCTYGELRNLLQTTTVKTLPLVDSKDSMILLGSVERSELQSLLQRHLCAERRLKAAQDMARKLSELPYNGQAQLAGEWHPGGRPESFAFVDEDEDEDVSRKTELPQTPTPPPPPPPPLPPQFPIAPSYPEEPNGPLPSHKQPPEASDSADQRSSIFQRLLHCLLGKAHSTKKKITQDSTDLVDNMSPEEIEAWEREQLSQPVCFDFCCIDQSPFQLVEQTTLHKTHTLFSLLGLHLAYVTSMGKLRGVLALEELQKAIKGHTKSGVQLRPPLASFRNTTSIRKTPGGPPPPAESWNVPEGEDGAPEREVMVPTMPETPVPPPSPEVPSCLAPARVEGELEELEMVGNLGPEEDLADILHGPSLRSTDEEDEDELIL
# Numbers without * were called inactive; i = inactive; . = no result given.
SMILES,ANO1 block,Hep lipid drop,CHOP inhibitor,UPR XBP1 act,CHOP UPR activ,ANO1 activ,TMEM16A reconf,HEK293 Ca mobil,Parental YFP cnt,ClC-1 inh
CCCc1cc(=O)[nH]c(SCC(=O)c2cc(C)n(CC(F)(F)F)c2C)n1,i,12.3,17.6,-0.1,-1.3,i,.,.,.,.
CCOC(=O)c1c(NC(=O)C2CCCN(S(=O)(=O)c3ccc(C)cc3)C2)sc2c1CCCC2 (stereo not given),i,1.2,30.6,-1.8,-0.1,i,.,.,.,.
OC(c1ccccc1)(c1ccccc1)c1nccc2ccccc12,.,.,.,.,.,i,.,.,.,.
COc1ccc(CCNC(=O)c2cccc3ccccc23)cc1OC,i,-5.9,.,-0.5,0.4,i,.,.,.,.
C=CCn1c(SCC(=O)NCC2CCCO2)nc2sc(CC)cc2c1=O (stereo not given),.,.,.,-1.0,0.0,i,.,.,.,.
Cc1ccc(NS(=O)(=O)c2sc3ccc(Cl)cc3c2C)cc1,100*,-7.9,26.9,-4.0,-1.5,i,i,i,-0.98,-7.0
CCCCOc1ccc2c(C)cc(=O)oc2c1OCCCC,100*,-25.4,12.3,-2.1,-1.9,i,i,i,-1.27,-10.0
Cc1nc(SCC(=O)O)c(C#N)c2c1CCCC2,i,-0.5,-7.4,-3.2,-1.5,i,.,.,.,.
CNC(=S)N1CCc2cc(OC)c(OC)cc2C1COc1ccc(F)cc1 (stereo not given),i,24.0,-1.0,-0.8,1.6,i,.,.,.,.
Clc1ccc(OCc2nnc(SCc3nc4ccccc4[nH]3)n2Cc2ccco2)cc1,25*,.,81.1*,-1.0,4.1,i,i,i,-1.14,-18.0
CN(C)S(=O)(=O)c1cccc(COC(=O)c2ccc(Cl)cc2O)c1,100*,-7.5,37.5,3.6,-2.4,i,28.5%*,i,-0.881,-24.0
O=C(NCCCc1ccccc1)C(=O)NCC1OCCN1S(=O)(=O)c1ccc(F)cc1 (stereo not given),25*,-6.7,.,-4.5,1.5,i,i,i,-1.01,-7.5
CC(C)(C)CN1CCC(n2nccc2NC(=O)c2ccccc2Cl)CC1,i,3.9,.,-8.1,2.0,i,.,.,.,.
N#Cc1ccccc1NS(=O)(=O)c1cc2c3c(c1)CCC(=O)N3CCC2,i,.,.,-1.9,-1.4,i,.,.,.,.
CC(C)c1noc2ncc(C(=O)c3cc(Cl)cc(Cl)c3O)cc12,25*,-13.2,9.5,-1.7,-0.5,i,32.5%*,i,-0.882,-3.5
CCN(Cc1ccncc1)C(=O)CCc1nnc(CCc2ccc(OC)cc2)o1,i,-16.1,27.1,-1.8,0.1,i,.,.,.,.
Cc1c(O)nc(SC2CC(=O)N(c3ccccc3)C2=O)[nH]c1=O (stereo not given),i,0.8,-14.4,0.9,0.5,i,.,.,.,.
Cc1onc(-c2ccccc2)c1C(=O)NCCCc1ccccc1,.,.,.,0.0,-0.3,i,.,.,.,.
CCCCn1c(SCc2nc3ccccc3s2)nc2cc(S(N)(=O)=O)ccc21,25*,15.6,52.0,0.9,1.1,i,i,i,-0.806,-3.0
Cc1cc(NC(=O)c2ccccc2C)ccc1NC(=O)c1ccccc1Cl,i,7.2,.,0.4,1.1,i,.,.,.,.
Cc1ccc(C(=O)Nc2ccc(OCc3ccccc3)cc2)cc1[N+](=O)[O-],25*,.,54.7,-2.4,-0.4,i,i,i,-1.07,-4.5
CC(C)CC(=O)n1sc(NC(=O)c2ccccc2)nc1=O,i,.,34.3,-0.3,1.3,i,.,.,.,.
C(/C=C/c1ccccc1)=N/N1CCN(c2ccccc2)CC1,25*,17.9,19.6,1.2,6.1,i,i,i,-0.93,-11.5
c1cc2c3c(cccc3c1)NC1(CCCCC1)N2,i,-27.4,13.3,-1.1,3.2,i,.,.,.,.
COc1ccc(/C=C/c2nc(-c3ccccc3O)n[nH]2)cc1OC,25*,-21.4,-20.9,1.8,6.7,i,i,i,-0.992,-16.0
SMILES,ANO1 block,Hep lipid drop,CHOP inhibitor,UPR XBP1 act,CHOP UPR activ,ANO1 activ,TMEM16A reconf,HEK293 Ca mobil,Parental YFP cnt,ClC-1 inh
O=C(Nc1cccnc1)c1ccc(Cl)c(S(=O)(=O)N2CCc3ccccc32)c1,100*,8.3,29.9,-0.3,-0.6,i,17.5%*,i,-0.959,-5.0
Cc1ccc(-c2onc3ccc(C=O)cc23)cc1,i,9.2,-11.8,-5.8,-4.8,i,.,.,.,.
Cc1ccc(S(=O)(=O)N2CCCCC2)cc1NC(=O)C1CC1,.,.,.,-1.9,0.6,i,.,.,.,.
CC(C)(C)C(=O)Nc1cc(S(=O)(=O)Nc2ccc(Cl)cc2)ccc1Cl,25*,-27.2,74.9*,-1.5,7.8,i,36.5%*,i,-1.37,-7.5
CCOc1cc(/C=C2\N=C(SC)SC2=O)cc([N+](=O)[O-])c1OC(C)=O,100*,.,44.1,-0.3,0.6,i,i,i,-0.944,-3.0
CC(=O)c1ccc(NC(=S)NC(C)CCc2ccccc2)cc1 (stereo not given),25*,-23.8,9.3,-1.8,1.8,i,i,i,-1.08,-1.0
CC(C)OC(=O)C1C2C=CC3(CN(C(C)c4ccc(Br)cc4)C(=O)C13)O2 (stereo not given),25*,.,-4.4,-0.4,0.0,i,i,i,-1.16,-14.0
Cc1nccn1CC(=O)N/N=C/c1cccc(O)c1,i,11.6,13.5,-2.0,-1.7,i,.,.,.,.
O=C(CNC(=O)c1ccc(Br)o1)NCc1ccc(Cl)cc1,i,1.2,.,3.1,0.4,i,.,.,.,.
CCOC(=O)C1=C(C)N=c2s/c(=C/c3ccc(OCC(=O)O)cc3)c(=O)n2C1c1ccc(F)cc1 (stereo not given),i,-1.9,.,0.0,1.0,i,i,29.5%*,-0.864,-16.5
O=C(CCc1nc2ccccc2[nH]1)Nc1ccc(F)cc1,25*,16.4,-32.3,0.2,-1.2,i,i,i,-1.09,-3.5
CSCC[C@H](NC(=O)OC(C)(C)C)c1nnc(SCc2ccc(F)cc2)o1,100*,.,39.9,-6.5,-0.5,i,i,i,-0.939,-3.0
